Assay results taken from ChEMBL document CHEMBL1153582, “Expedient solid-phase synthesis of both symmetric and asymmetric diol libraries targeting aspartic proteases” (Bioorg Med Chem Lett, 2009).

Legend:
Protease = Protease (Human immunodeficiency virus 1, UniProt Q9YQ12); assay: Inhibition of HIV1 protease by fluorescence microplate assay
Procedure, shortened: (§1)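 Library products were used as crude material, without purification, for direct in situ screening in a standard fluorescence microplate assay. IC50 was taken from inhibition curves plotted against log inhibitor concentration in nM.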

Plasmepsin II = Plasmepsin II (Plasmodium falciparum, UniProt P46925); assay: Inhibition of Plasmodium falciparum plasmepsin-2 in fluorescence microplate assay; procedure, shortened: as §1
Plasmepsin II, sequence (P46925 whole entry): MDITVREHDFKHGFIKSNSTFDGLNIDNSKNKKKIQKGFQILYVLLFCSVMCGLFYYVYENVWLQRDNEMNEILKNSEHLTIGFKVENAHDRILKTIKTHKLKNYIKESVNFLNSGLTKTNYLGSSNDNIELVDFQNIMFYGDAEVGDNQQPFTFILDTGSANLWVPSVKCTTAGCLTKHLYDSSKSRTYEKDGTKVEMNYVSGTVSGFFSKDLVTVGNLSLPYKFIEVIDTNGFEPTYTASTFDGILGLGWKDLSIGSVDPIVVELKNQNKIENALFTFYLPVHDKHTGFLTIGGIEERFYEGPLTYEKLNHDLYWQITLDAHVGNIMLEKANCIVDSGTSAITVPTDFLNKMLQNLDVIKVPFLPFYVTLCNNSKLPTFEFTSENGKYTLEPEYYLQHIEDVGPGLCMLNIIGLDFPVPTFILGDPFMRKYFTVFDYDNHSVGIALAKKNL

Plasmepsin I = Plasmepsin I (Plasmodium falciparum, UniProt P39898); assay: Inhibition of Plasmodium falciparum plasmepsin-1 in fluorescence microplate assay; procedure, shortened: as §1
Plasmepsin I, sequence (P39898 whole entry): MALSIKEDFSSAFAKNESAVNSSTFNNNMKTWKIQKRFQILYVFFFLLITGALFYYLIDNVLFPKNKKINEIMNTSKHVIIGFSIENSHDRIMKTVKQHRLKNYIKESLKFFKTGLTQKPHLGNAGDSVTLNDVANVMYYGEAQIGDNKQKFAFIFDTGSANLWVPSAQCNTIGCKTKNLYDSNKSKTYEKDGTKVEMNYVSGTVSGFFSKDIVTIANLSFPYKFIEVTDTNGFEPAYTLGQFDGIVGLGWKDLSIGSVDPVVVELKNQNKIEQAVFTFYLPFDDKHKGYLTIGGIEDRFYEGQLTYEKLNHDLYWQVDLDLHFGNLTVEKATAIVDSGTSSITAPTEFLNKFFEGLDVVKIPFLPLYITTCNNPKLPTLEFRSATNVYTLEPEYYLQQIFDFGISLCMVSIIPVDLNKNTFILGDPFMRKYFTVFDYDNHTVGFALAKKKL

Protease, sequence (Q9YQ12 whole entry): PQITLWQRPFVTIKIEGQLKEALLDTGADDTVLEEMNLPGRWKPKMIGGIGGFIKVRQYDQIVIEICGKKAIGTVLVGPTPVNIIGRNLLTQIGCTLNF

Row | IC50 (Protease) [µM] | Ki (Protease) [µM] | IC50 (Plasmepsin II) [µM] | IC50 (Plasmepsin I) [µM] | Structure (SMILES)
1 | 0.395 | 0.4 | > 25 | > 25 | O=C(N[C@@H](Cc1ccccc1)[C@@H](O)[C@H](O)[C@H](Cc1ccccc1)NC(=O)c1ccc(F)cc1Cl)c1ccc(F)cc1Cl
2 | 1.31 |  | > 25 | > 25 | COc1ccccc1C(=O)N[C@@H](CC(C)C)[C@@H](O)[C@H](O)[C@H](CC(C)C)NC(=O)c1ccccc1OC
3 | > 25 |  | 3.91 | 4.39 | O=C(CC1CCCCC1)N[C@@H](Cc1ccccc1)[C@@H](O)[C@H](O)[C@H](Cc1ccccc1)NC(=O)CC1CCCCC1

Second part, the compound before the results:

Row | Structure (SMILES) | IC50 (Protease) [µM] | Ki (Protease) [µM] | IC50 (Plasmepsin II) [µM] | IC50 (Plasmepsin I) [µM]
4 | O=C(N[C@@H](Cc1ccccc1)[C@@H](O)[C@H](O)[C@H](Cc1ccccc1)NC(=O)c1ccc(F)cc1Cl)c1ccc2c(c1)OCCO2 | > 25 |  | 11.8 | > 25
5 | Cc1ccc(C(=O)N[C@@H](Cc2ccccc2)[C@@H](O)[C@H](O)[C@H](Cc2ccccc2)NC(=O)C2CCOC2)cn1 (some centres undefined) | > 25 |  | 12.7 | > 25
6 | CC(C)C[C@H](NC(=O)CC1CCCCC1)[C@@H](O)[C@H](O)[C@H](CC(C)C)NC(=O)CC1CCCCC1 | > 25 |  | > 25 | 2.64
